Experiment: Binding affinity to Bovicola ovis recombinant ecdysone receptor ligand binding domain after 3 hrs by fluorescence polarization assay
How it was run: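 B. ovis EcR_DEF/USP_DEF LBD heterodimer, co-expressed from baculovirus and purified by IMAC (2.51 mg/mL final). Competes with 36 nM fluorescein–inokosterone A conjugate in 50 mM sodium phosphate, 100 mM NaCl, pH 7.4 with 0.5 mg/mL BSA and 3% v/v DMSO. Compound range 3 nM–3 mM final. Incubated overnight at 4 °C, then 3 h at room temperature before polarisation (mP) read. Triplicate; IC50 from mean.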

IC50 [µM]	Compound
71	C=C1C(CCCC)=C(C#N)C(=O)N1c1c(C)cccc1[N+](=O)[O-]
7	C=C1C(C)=C(C#N)C(=O)N1c1cc(Cl)c(Cl)cc1Cl
55	C=C1C(C)=C(C#N)C(=O)N1c1c(C)cc(Cl)cc1Cl
48	C=C1C(C)=C(C#N)C(=O)N1c1c(C)cc(Cl)cc1C
68	C=C1C(C)=C(C#N)C(=O)N1c1c(C)cc(C)cc1C
17.5	C=C1C(CC)=C(C#N)C(=O)N1c1cccc(Cl)c1Cl
15	C=C1C(CC)=C(C#N)C(=O)N1c1cccc(Cl)c1C
80	C=C1C(CC)=C(C#N)C(=O)N1c1c(C)cccc1CC
160	C=C1C(CC)=C(C#N)C(=O)N1c1c(Cl)cc(Cl)cc1Cl
11	C=C1C(CC(C)C)=C(C#N)C(=O)N1c1ccccc1C
85	C=C1C(C)=C(C#N)C(=O)N1C1CCCC1
50	C=C1C(C)=C(C#N)C(=O)N1C1CCCCC1
27.5	C=C1C(CCC)=C(C#N)C(=O)N1C1CCCCC1
250	C=C1C(C)=C(C#N)C(=O)N1C1CCCC(C)C1C (stereo not drawn)
48	C=C1C(C)=C(C#N)C(=O)N1C1CC2CCC1C2 (stereo not drawn)
26	C=C1C(C)=C(C#N)C(=O)N1C1CCCc2ccccc21 (stereo not drawn)
37.5	C=C1C(C)=C(C#N)C(=O)N1Cc1ccccc1Cl
95	C=C1C(C)=C(C#N)C(=O)N1c1ccc(Cl)cn1
45	C=C1C(C)=C(C#N)C(=O)N1c1ncc(Cl)cc1Cl
26	C=C1C(C)=C(C#N)C(=O)N1c1cnc2ccccc2c1
90	C=C1C(C)=C(C#N)C(=O)N1c1nccs1
45	C=C1C(C)=C(C(C)=O)C(=O)N1c1cc(Cl)c(Cl)cc1Cl

IC50 [µM]	Compound
55	C=C1C(C)=C(C#N)C(=O)N1c1ccccc1Cl
37.5	C=C1C(C)=C(C#N)C(=O)N1c1ccccc1Br
80	C=C1C(C)=C(C#N)C(=O)N1c1ccccc1C
22.5	C=C1C(C)=C(C#N)C(=O)N1c1ccccc1C(C)C
17.5	C=C1C(C)=C(C#N)C(=O)N1c1ccccc1C(C)(C)C
11	C=C1C(C)=C(C#N)C(=O)N1c1ccccc1OC
350	C=C1C(C)=C(C#N)C(=O)N1c1ccccc1OCC
19	C=C1C(C)=C(C#N)C(=O)N1c1cccc(Cl)c1
25	C=C1C(C)=C(C#N)C(=O)N1c1cccc(SC)c1
22	C=C1C(C)=C(C#N)C(=O)N1c1cccc(C(F)(F)F)c1
150	C=C1C(C)=C(C#N)C(=O)N1c1ccc(N(C)C)cc1
575	C=C1C(C)=C(C#N)C(=O)N1c1ccc(NC(C)=O)cc1
22.5	C=C1C(C)=C(C#N)C(=O)N1c1cccc(Cl)c1Cl
90	C=C1C(C)=C(C#N)C(=O)N1c1ccc(F)cc1F
150	C=C1C(C)=C(C#N)C(=O)N1c1ccc(OC)cc1OC
12.5	C=C1C(C)=C(C#N)C(=O)N1c1cc(Cl)ccc1Cl
92.5	C=C1C(C)=C(C#N)C(=O)N1c1cc(Cl)ccc1O
650	C=C1C(C)=C(C#N)C(=O)N1c1cc(Cl)ccc1OC
160	C=C1C(C)=C(C#N)C(=O)N1c1c(C)cccc1[N+](=O)[O-]
20	C=C1C(C)=C(C#N)C(=O)N1c1ccc(F)c([N+](=O)[O-])c1
67.5	C=C1C(C)=C(C#N)C(=O)N1c1ccc2c(c1)OCO2
15	C=C1C(C)=C(C#N)C(=O)N1c1ccc(Cl)c(Cl)c1Cl

IC50 [µM]	Compound
17.5	C=C1C(CCCC)=C(C#N)C(=O)N1c1c(C)cc(Cl)cc1C(C)C
11	C=C1C(CCCC)=C(C#N)C(=O)N1c1c(C)cc(C)cc1C
21	C=C1C(CCCC)=C(C#N)C(=O)N1c1cc(OC)c(OC)c(OC)c1
6.8	C=C1C(CC(C)C)=C(C#N)C(=O)N1c1cc(Cl)ccc1Cl
45	C=C1C(CC(C)C)=C(C#N)C(=O)N1c1c(Cl)c(Cl)cc(Cl)c1Cl
88	CN(C(=O)C1CCCCC1)N1C(=O)C(C#N)=C2CCCC=C21
25	C=C1C(C)=C(C#N)C(=O)N1c1ccccc1-c1ccccc1
45	C=C1C(C)=C(C#N)C(=O)N1c1ccccc1OC(F)(F)F
8.5	C=C1C(c2ccccc2)=C(C#N)C(=O)N1c1cc(Cl)ccc1Cl
12.5	C=C1C(c2ccccc2)=C(C#N)C(=O)N1c1cc(C)ccc1F
25	C=C1C(C)=C(C#N)C(=O)N1c1ccccc1Oc1ccccc1
22.5	C=C1C(C)=C(C#N)C(=O)N1c1ccccc1Cc1ccccc1
18	C=C1C(C)=C(C#N)C(=O)N1c1cccc(Oc2ccccc2)c1
22	C=C1C(CCCCCCCC)=C(C#N)C(=O)N1c1c(C)cc(C)cc1C
2300	CCC/C=C1\C(C)=C(C#N)C(=O)N1c1c(C(C)(C)C)ccc(Cl)c1C
65	COc1cc(OC)cc(N2C(=O)C(C#N)=C(C)/C2=C/C(C)C)c1
35	C=C1C(C)=C(C#N)C(=O)N1c1ccc(-c2ccccc2)cc1
400	C=C1C(C)=C(C#N)C(=O)N1c1ccc(N(C)C(C)=O)cc1
15	C=C1C(C)=C(C#N)C(=O)N1c1ccc(Cl)c2ccccc12
72.5	C=C1C(CC)=C(C#N)C(=O)N1NC(=O)c1ccc(Cl)cc1
4.5	C=C1C(C)=C(C#N)C(=O)N1c1cc(C(F)(F)F)ccc1C(F)(F)F
55	C=C1C(C)=C(C#N)C(=O)N1c1cc([N+](=O)[O-])ccc1OC

IC50 [µM]	Compound
55	C=C1C(C)=C(C#N)C(=O)N1c1cc(Cl)ccc1OC(=O)CC
16	C=C1C(C)=C(C(=O)C(C)C)C(=O)N1c1cc(Cl)c(Cl)cc1Cl
11	C=C1C(C)=C(C(=O)OCC)C(=O)N1c1cc(Cl)c(Cl)cc1Cl
160	C=C1C(C)=C(C#N)C(=O)N1c1c(C)cccc1C(C)(C)C
150	C=C1C(C)=C(C#N)C(=O)N1c1c(CC)cccc1C(C)(C)C
18	C=C1C(C)=C(C(=O)c2ccccc2)C(=O)N1c1cc(C(F)(F)F)ccc1Cl
58	C=C1C(C)=C(C(=O)c2ccccc2)C(=O)N1c1c(C)cccc1C(C)C
20	C=C1C(C)=C(C#N)C(=O)N1c1c(C)cc(Cl)cc1C(C)C
160	C=C1C(C)=C(C#N)C(=O)N1c1c(C)cc(C)cc1C(F)(C(F)(F)F)C(F)(F)F
2250	C=C1C(C)=C(C(=O)c2ccccc2)C(=O)N1c1c(C(C)C)cccc1C(C)C
9	C=C1C(C)=C(C(=O)c2ccccc2)C(=O)N1c1cc(Cl)c(Cl)cc1Cl
40	C=C1C(CC)=C(C#N)C(=O)N1c1ccccc1C(C)(C)C
26	C=C1C(CC)=C(C#N)C(=O)N1c1ccccc1OC(F)(F)F
44	C=C1C(C)=C(C(=O)c2ccccc2)C(=O)N1c1c(C)cc(C)cc1C
45	C=C1C(CC)=C(C#N)C(=O)N1c1c(C)cccc1C(C)C
48	C=C1C(CCC)=C(C#N)C(=O)N1c1c(C)cccc1CC
10.5	C=C1C(CCC)=C(C#N)C(=O)N1c1c(C)cccc1C(C)C
11	C=C1C(C(C)C)=C(C#N)C(=O)N1c1c(C)cc(Cl)cc1C
55	C=C1C(C(C)C)=C(C#N)C(=O)N1c1c(C)cc(C)cc1C
15	C=C1C(CCCC)=C(C#N)C(=O)N1c1ccccc1OC(F)(F)F
35	C=C1C(CCCC)=C(C#N)C(=O)N1c1c(C)cccc1C
20.3	C=C1C(CCCC)=C(C#N)C(=O)N1c1c(C)cccc1C(C)C

Source: ChEMBL document CHEMBL1250461, “Synthesis, binding and bioactivity of gamma-methylene gamma-lactam ecdysone receptor ligands: advantages of QSAR models for flexible receptors” (Bioorg Med Chem, 2010)
